Measurements taken from ChEMBL document CHEMBL1127041, “(Imidazolylphenyl)pyrrol-2-one inhibitors of cardiac cAMP phosphodiesterase” (J Med Chem, 1993).
pIC50: −log10 of the molar value. Active and inactive are the calls of the source. The rule behind the calls is not given here.

Tests used:
[1] = system: Canis familiaris; assay: Percentage decrease in Mean arterial pressure in pentobarbital anesthetized dogs at 3 mg/kg; type: functional, Canis lupus familiaris, Artery
How it was run: (§1)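 Pentobarbital-anesthetized dogs were given the agent intravenously at 1 and 3 mg/kg. Left ventricular dP/dt, heart rate and mean arterial pressure were monitored. Values are mean percent change from control ± SEM, n = 4.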

[2] = system: Canis familiaris; assay: Mean percentage change in heart rate of pentobarbital anesthetized dogs at 1 mg/kg; type: functional, Canis lupus familiaris; how it was run: as §1
[3] = species on record: Canis lupus familiaris; assay: Percentage inhibition of cAMP PDE in canine brain tissue; type: tissue-based; settings: dose or concentration not given here
[4] = system: Canis familiaris; assay: Mean percentage change in the left ventricular contractility (dP/dt) in pentobarbital anesthetized dogs at 3 mg/kg; type: functional, Canis lupus familiaris, Heart left ventricle; how it was run: as §1
[5] = system: Canis familiaris; assay: Percentage decrease in Mean arterial pressure in pentobarbital anesthetized dogs at 1 mg/kg; type: functional, Canis lupus familiaris, Artery; how it was run: as §1
[6] = (§2) Inhibition of cAMP PDE in canine cardiac tissue; parameters: species or system Canis lupus familiaris
How it was run: (§3)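 The enzyme was partially purified cAMP phosphodiesterase from canine brain or cardiac tissue. IC50 is the concentration giving 50% inhibition, taken from the mean of three separate dose-response determinations. Near the IC50, inhibition at the test doses ranged by less than ±8%.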

[7] = species on record: Mustela putorius furo; assay: In vitro inotropic effect, 20% increase in the force of contraction of isolated ferret papillary muscle strips; type: functional; settings: Muscle tissue
How it was run: (§4)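 Isolated ferret papillary muscle in vitro. The read-out is the dose that gives a 20% rise in contractile force over control (EC20). "NR" means this rise was not reached at 100 μM.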

[8] = system: Canis familiaris; assay: Mean percentage change in heart rate of pentobarbital anesthetized dogs at 3 mg/kg; type: functional, Canis lupus familiaris; how it was run: as §1
[9] = system: Canis familiaris; assay: Mean percentage change in the left ventricular contractility (dP/dt) in pentobarbital anesthetized dogs at 1 mg/kg; type: functional, Canis lupus familiaris, Heart left ventricle; how it was run: as §1
[10] = species on record: Canis lupus familiaris; assay: as §2; settings: concentration not given here; how it was run: as §3
[11] = Inhibition of cAMP PDE from canine brain; parameters: species or system Canis lupus familiaris; how it was run: as §3
[12] = species on record: Mustela putorius furo; assay: In vitro inotropic effect, 20% increase in the force of contraction of isolated ferret papillary muscle strips (two EC20 determinations); type: functional; settings: Muscle tissue
How it was run: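 Contractile force was measured in isolated ferret papillary muscle in vitro. EC20 is the dose that gives a 20% increase in force. Two separate EC20 determinations were made.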

[13] = species on record: Mustela putorius furo; assay: In vitro inotropic effect, 20% increase in the force of contraction of isolated ferret papillary muscle strips (Not reached at 100 uM); type: functional; settings: Muscle tissue; how it was run: as §4
[14] = species on record: Canis lupus familiaris; assay: Inhibition of cAMP PDE in canine brain; settings: concentration not given here; how it was run: as §3
[15] = system: Canis familiaris; assay: Percentage decrease in Mean arterial pressure in pentobarbital anesthetized dogs at 0.3 mg/kg; type: functional, Canis lupus familiaris, Artery
How it was run: (§5)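 Pentobarbital-anesthetized dogs received doses of 0.1 and 0.3 mg/kg. Left ventricular dP/dt, heart rate and mean arterial pressure were monitored. Values are mean percent change from control ± SEM, n = 6.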

[16] = system: Canis familiaris; assay: Mean percentage change in heart rate of pentobarbital anesthetized dogs at 0.1 mg/kg; type: functional, Canis lupus familiaris; how it was run: as §5
[17] = system: Canis familiaris; assay: Mean percentage change in the left ventricular contractility (dP/dt) in pentobarbital anesthetized dogs at 0.1 mg/kg; type: functional, Canis lupus familiaris, Heart left ventricle; how it was run: as §5
[18] = system: Canis familiaris; assay: Mean percentage change in heart rate of pentobarbital anesthetized dogs at 0.3 mg/kg; type: functional, Canis lupus familiaris; how it was run: as §5
[19] = system: Canis familiaris; assay: Percentage decrease in Mean arterial pressure in pentobarbital anesthetized dogs at 0.1 mg/kg; type: functional, Canis lupus familiaris, Artery; how it was run: as §5
[20] = system: Canis familiaris; assay: Mean percentage change in the left ventricular contractility (dP/dt) in pentobarbital anesthetized dogs at 0.3 mg/kg; type: functional, Canis lupus familiaris, Heart left ventricle; how it was run: as §5

| pIC50 [6] | inhibition [10] [%] | pIC50 [11] | SMILES | Decrease [1] [%] | Increase [2] [%] | inhibition [3] [%] | Increase [4] [%] | Decrease [5] [%] | EC20 [7] [µM] | Increase [8] [%] | Increase [9] [%] | also measured |
| --- | --- | --- | --- | --- | --- | --- | --- | --- | --- | --- | --- | --- |
| 4.60 |  |  | CC1=C(c2ccc(-n3ccnc3)cc2)CNC1=O | 14 | 7 | 16 | 75 | 3 | 2.3 | 19 | 40 |  |
|  | 46 | 4.40 | COc1ccc(C2=CC(=O)NC2)cc1OC |  |  |  |  |  |  |  |  | EC20 [12]: 6.5 µM |
| 4.32 |  |  | CCC1=C(c2ccc(-n3ccnc3)cc2)CNC1=O | 22 | 9 | 10 | 44 | 13 | 10.7 | 21 | 21 |  |
| 4.41 |  |  | CCC1=C(c2ccc(-n3ccnc3C)cc2)CNC1=O | 30 | 8 | < 5 | 80 | 18 | 4.8 | 22 | 52 |  |
|  | 3 |  | COc1ccc(C2CNC(=O)C2)cc1OC (configuration not stated) |  |  |  |  |  |  |  |  | EC20 [13]: Not reached; inhibition [14]: 36% |
| 4.59 |  | 4.00 | COc1ccc(C2=C(C)C(=O)NC2)cc1OC |  |  |  |  |  | 3.8 |  |  |  |
| 4.52 |  |  | CC1=C(c2ccc(-n3ccnc3C)cc2)CNC1=O | 10 | 7 | 10 | 33 | 6 | 10.2 | 14 | 14 |  |
| 5.26 |  |  | Cc1[nH]c(=O)c(C#N)cc1-c1ccncc1 [MILRINONE] |  |  | 34 |  |  | 0.5 |  |  | Decrease [15]: 30%; Increase [16]: 19%; Increase [17]: 57%; Increase [18]: 32%; Decrease [19]: 13%; Increase [20]: 81% |
|  | 28 | 6.10 | COc1ccc(C2CNC(=O)C2)cc1OC1CCCC1 (configuration not stated) [ROLIPRAM] |  |  |  |  |  |  |  |  | EC20 [13]: inactive |
